Measurements from ChEMBL document CHEMBL3774374, “The Effect of Small Molecules on Sterol Homeostasis: Measuring 7-Dehydrocholesterol in Dhcr7-Deficient Neuro2a Cells and Human Fibroblasts” (J Med Chem, 2016).
Activity calls are given as the source filed them. No cut-off for these calls is given here.

Columns and labels:
N2a [1] = assay: Decrease in lanosterol levels in mouse Neuro2a cells by LC-MS analysis; assay type: functional, cell-based
How it was run: (§1)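 Control Neuro2a cells (10000/well, 0.5% FBS) on compound, 24 h. Hoechst cell count, then methanol lysis with labelled standards (d7-7-DHC, 13C3-desmosterol, 13C3-lanosterol), PTAD derivatization 20 min at RT, UPLC-MS SRM. GC-MS of silylated extract for further sterols.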

N2a [2] = assay: Decrease in desmosterol levels in mouse Neuro2a cells by LC-MS analysis; assay type: functional, cell-based; how it was run: as §1
[3] = target: T1, 3-hydroxy-3-methylglutaryl-coenzyme A reductase (Mus musculus) (UniProt Q01237); assay: Inhibition of HMGCoA reductase in Dhcr7-deficient mouse Neuro2a cells assessed as decrease in 7-DHC levels at 1 uM by LC-MS/GC-MS analysis; assay type: cell-based
T1 sequence (whole entry): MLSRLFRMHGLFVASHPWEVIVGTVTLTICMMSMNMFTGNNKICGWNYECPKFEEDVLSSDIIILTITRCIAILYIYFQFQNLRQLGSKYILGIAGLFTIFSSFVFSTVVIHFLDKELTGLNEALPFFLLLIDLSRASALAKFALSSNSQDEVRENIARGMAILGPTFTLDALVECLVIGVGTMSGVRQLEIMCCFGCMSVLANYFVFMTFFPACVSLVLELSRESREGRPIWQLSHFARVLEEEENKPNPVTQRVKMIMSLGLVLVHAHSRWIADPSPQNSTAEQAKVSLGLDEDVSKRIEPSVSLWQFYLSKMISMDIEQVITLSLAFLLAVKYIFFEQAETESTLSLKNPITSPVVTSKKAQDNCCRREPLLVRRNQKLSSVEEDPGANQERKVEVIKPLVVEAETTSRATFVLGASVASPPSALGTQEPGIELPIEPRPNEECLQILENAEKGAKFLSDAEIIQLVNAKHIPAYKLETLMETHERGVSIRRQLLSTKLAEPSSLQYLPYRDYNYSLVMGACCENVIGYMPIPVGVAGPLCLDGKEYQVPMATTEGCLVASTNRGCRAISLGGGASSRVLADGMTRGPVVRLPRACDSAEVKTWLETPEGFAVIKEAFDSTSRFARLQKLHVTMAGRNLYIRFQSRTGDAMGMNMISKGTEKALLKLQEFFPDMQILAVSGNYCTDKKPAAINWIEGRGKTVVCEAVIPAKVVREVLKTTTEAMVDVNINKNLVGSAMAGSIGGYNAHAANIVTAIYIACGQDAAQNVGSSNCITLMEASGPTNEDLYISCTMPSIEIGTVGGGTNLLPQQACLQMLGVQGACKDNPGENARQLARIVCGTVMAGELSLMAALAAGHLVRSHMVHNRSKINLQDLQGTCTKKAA
How it was run: (§2)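 Dhcr7-deficient Neuro2a cells (13000/well, 0.5% FBS medium) on predeposited compound, 24 h at 37 °C. Hoechst-stained and imaged to count cells. Lysed in methanol containing isotope-labelled sterol standards, derivatized with PTAD 20 min at RT, then isocratic C18 UPLC-MS/SRM. Remaining extract silylated with BSTFA for GC-MS, quantified against d7-cholesterol. Follow-up runs in triplicate.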

N2a [4] = assay: Decrease in 7-DHC levels in Dhcr7-deficient mouse Neuro2a cells at 1 uM by LC-MS/GC-MS analysis; assay type: functional, cell-based; how it was run: as §2
[5] = target: T2, Delta(24)-sterol reductase (Mus musculus) (UniProt Q8VCH6); assay: Inhibition of DR24 in Dhcr7-deficient mouse Neuro2a cells assessed as decrease in 7-DHC levels at 1 uM by LC-MS/GC-MS analysis; assay type: cell-based; how it was run: as §2
T2 sequence (whole entry): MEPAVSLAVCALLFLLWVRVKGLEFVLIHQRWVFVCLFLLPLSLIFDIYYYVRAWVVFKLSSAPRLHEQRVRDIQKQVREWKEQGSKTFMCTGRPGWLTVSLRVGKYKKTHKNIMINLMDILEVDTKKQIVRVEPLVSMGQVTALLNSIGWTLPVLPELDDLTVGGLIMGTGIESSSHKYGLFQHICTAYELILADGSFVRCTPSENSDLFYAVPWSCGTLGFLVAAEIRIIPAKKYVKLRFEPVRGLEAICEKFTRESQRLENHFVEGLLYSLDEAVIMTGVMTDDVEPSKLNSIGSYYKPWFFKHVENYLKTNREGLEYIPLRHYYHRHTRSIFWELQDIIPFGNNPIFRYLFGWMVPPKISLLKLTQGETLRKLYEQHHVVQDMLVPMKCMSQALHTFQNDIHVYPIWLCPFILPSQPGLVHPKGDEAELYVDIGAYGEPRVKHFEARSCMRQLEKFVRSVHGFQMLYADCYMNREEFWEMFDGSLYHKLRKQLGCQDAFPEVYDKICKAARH

[6] = target: T3, Lanosterol 14-alpha demethylase (Mus musculus, UniProt Q8K0C4); assay: Inhibition of CYP51 in Dhcr7-deficient mouse Neuro2a cells assessed as decrease in 7-DHC levels at 1 uM by LC-MS/GC-MS analysis; assay type: cell-based
T3 sequence (Q8K0C4 whole entry): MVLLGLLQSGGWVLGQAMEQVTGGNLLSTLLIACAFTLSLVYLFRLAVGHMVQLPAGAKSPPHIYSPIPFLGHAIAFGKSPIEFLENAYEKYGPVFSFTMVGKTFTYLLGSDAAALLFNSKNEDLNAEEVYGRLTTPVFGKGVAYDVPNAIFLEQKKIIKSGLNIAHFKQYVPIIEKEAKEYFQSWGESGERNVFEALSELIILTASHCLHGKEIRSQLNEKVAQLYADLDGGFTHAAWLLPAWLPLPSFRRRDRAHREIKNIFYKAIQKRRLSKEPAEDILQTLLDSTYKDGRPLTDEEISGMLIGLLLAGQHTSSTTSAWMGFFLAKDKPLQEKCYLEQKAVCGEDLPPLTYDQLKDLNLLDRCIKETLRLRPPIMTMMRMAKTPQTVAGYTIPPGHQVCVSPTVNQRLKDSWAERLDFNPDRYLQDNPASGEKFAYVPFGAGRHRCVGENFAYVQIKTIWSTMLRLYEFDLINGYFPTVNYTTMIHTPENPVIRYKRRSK
How it was run: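 Follow-up (verification) assay in 96-well plates, run as the 384-well screen, in triplicate, at varying compound concentrations. Cells counted by Hoechst imaging, washed with PBS, then lysed in MeOH with BHT/TPP and isotope standards (d7-Chol, d7-7-DHC, 13C3-Des, 13C3-Lan). Sterols derivatised with PTAD for 20 min at RT and quantified by C18 UPLC-MS (SRM). Remaining sample silylated with BSTFA and run on GC-MS, quantified against d7-Chol.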

[7] = target: T4, 3-beta-hydroxysteroid-Delta(8),Delta(7)-isomerase (Mus musculus) (UniProt P70245); assay: Inhibition of delta 8-7 isomerase in Dhcr7-deficient mouse Neuro2a cells assessed as decrease in 7-DHC levels at 1 uM by LC-MS/GC-MS analysis; assay type: cell-based; how it was run: as §2
T4 sequence (whole entry): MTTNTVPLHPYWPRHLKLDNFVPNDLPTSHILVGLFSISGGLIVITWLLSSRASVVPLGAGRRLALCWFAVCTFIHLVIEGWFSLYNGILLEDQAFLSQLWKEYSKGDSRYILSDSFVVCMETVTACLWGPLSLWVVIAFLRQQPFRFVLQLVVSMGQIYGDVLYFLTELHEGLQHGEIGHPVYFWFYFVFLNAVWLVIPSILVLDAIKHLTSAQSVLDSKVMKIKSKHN

[8] = target: T2, Delta(24)-sterol reductase (Mus musculus); assay: Inhibition of DR24 in mouse Neuro2a cells assessed as decrease in 7-DHC levels at 1 uM by LC-MS/GC-MS analysis; assay type: cell-based; how it was run: as §1
[9] = target: T4, 3-beta-hydroxysteroid-Delta(8),Delta(7)-isomerase (Mus musculus); assay: Inhibition of delta 8-7 isomerase in mouse Neuro2a cells assessed as decrease in 7-DHC levels at 1 uM by LC-MS/GC-MS analysis; assay type: cell-based; how it was run: as §1
[10] = target: T5, Delta(24)-sterol reductase (Homo sapiens) (UniProt Q15392); assay: Inhibition of DR24 in human SLOS fibroblasts assessed as decrease in 7-DHC levels at 10 nM after 5 days by LC-MS/GC-MS analysis
T5 sequence (whole entry): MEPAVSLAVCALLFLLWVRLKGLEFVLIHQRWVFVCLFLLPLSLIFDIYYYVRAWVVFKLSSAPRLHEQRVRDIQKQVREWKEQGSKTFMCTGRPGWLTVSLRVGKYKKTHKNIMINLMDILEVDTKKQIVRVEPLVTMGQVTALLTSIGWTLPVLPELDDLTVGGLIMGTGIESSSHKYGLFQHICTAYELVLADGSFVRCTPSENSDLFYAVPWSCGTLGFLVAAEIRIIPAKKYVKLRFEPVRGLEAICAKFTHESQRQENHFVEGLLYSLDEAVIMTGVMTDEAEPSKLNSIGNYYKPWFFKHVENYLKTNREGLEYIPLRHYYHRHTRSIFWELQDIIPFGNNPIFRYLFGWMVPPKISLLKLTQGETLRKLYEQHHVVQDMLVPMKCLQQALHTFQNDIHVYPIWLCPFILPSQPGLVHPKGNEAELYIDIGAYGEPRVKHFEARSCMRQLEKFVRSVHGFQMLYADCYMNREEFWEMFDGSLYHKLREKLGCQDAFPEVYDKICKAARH
How it was run: (§3)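 SLOS patient skin fibroblasts (passage 8–20) grown in 96-well plates in delipidated serum with compound for 5 days; three different SLOS lines. Sterols quantified by PTAD-derivatized UPLC-MS plus GC-MS; 7-DHC expressed as percentage of untreated cells.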

Fibroblast = assay: Decrease in cholesterol levels in human SLOS fibroblasts at 10 nM after 5 days by LC-MS/GC-MS analysis; assay type: functional, cell-based; how it was run: as §3
[11] = Cytotoxicity against human SLOS fibroblasts at 5 uM after 5 days by Cell Titer assay; assay type: cell-based; conditions: fibroblast, 120 h

Clc1ccccc1CNC[C@H]1CC[C@H](CNCc2ccccc2Cl)CC1
Activity (N2a [1]): Active | Activity (N2a [2]): Active

CC[C@H](C)C(=O)O[C@H]1CCC=C2C=C[C@H](C)[C@H](CC[C@@H]3C[C@@H](O)CC(=O)O3)[C@H]21
7-DHC decrease call (active/inactive) [3]: Active

CCC(C)(C)C(=O)O[C@H]1C[C@@H](C)C=C2C=C[C@H](C)[C@H](CC[C@@H]3C[C@@H](O)CC(=O)O3)[C@H]21
7-DHC decrease call (active/inactive) [3]: Active

CC[C@H](C)C(=O)O[C@H]1C[C@@H](C)C=C2C=C[C@H](C)[C@H](CC[C@@H]3C[C@@H](O)CC(=O)O3)[C@H]21
7-DHC decrease call (active/inactive) [3]: Active

CCN(CC)CCO[C@H]1CC[C@@]2(C)C(=CC[C@@H]3[C@@H]2CC[C@]2(C)C(=O)CC[C@@H]32)C1
Activity (N2a [4]): Active

CN1CCN(CCCN2c3ccccc3Sc3ccc(C(F)(F)F)cc32)CC1
inhibition [5]: Active

O=c1n(CCCN2CCN(c3cccc(Cl)c3)CC2)nc2ccccn12
Activity (N2a [1]): Active | Activity (N2a [2]): Active

c1ccc(-c2ccc(C(c3ccccc3)n3ccnc3)cc2)cc1 (stereo not given) [BIFONAZOLE]
inhibition (INH) [6]: Active

Clc1ccc(COC(Cn2ccnc2)c2ccc(Cl)cc2Cl)cc1 (stereo not given) [ECONAZOLE]
inhibition (INH) [6]: Active

CO[C@H]1O[C@@H]2O[C@@]3(C)CC[C@H]4[C@H](C)CC[C@@H]([C@H]1C)[C@@]24OO3
7-DHC decrease call (active/inactive) [3]: Active

CC[C@H](C)C(=O)O[C@H]1C[C@H](O)C=C2C=C[C@H](C)[C@H](CC[C@@H](O)C[C@@H](O)CC(=O)O)[C@H]21
7-DHC decrease call (active/inactive) [3]: Active

CCN(CC)CCOc1ccc(C(O)(Cc2ccc(Cl)cc2)c2ccc(C)cc2)cc1 (stereo not given)
inhibition [7]: Active | inhibition [5]: Active

Clc1ccccc1C(c1ccccc1)(c1ccccc1)n1ccnc1 [CLOTRIMAZOLE]
inhibition (INH) [6]: Active

OCCN1CCN(CCCN2c3ccccc3Sc3ccc(Cl)cc32)CC1
inhibition [7]: Active | inhibition [5]: Active

O=C(O)C[C@H](O)C[C@H](O)/C=C/c1c(C2CC2)nc2ccccc2c1-c1ccc(F)cc1
7-DHC decrease call (active/inactive) [3]: Active | Decrease in 7-DHC levels (active/inactive call) [8]: Active | Activity (decrease in 7-DHC levels) [9]: Active

CN1CCN(CCCN2c3ccccc3Sc3ccc(Cl)cc32)CC1
inhibition [7]: Active | inhibition [5]: Active

Cc1ccc(NC(=O)c2ccc(CN3CCN(C)CC3)cc2)cc1Nc1nccc(-c2cccnc2)n1
inhibition [5]: Active

CC(=O)[C@H]1CC[C@H]2[C@@H]3CCC4=CC(=O)CC[C@]4(C)[C@H]3CC[C@]12C
inhibition [5]: Active

C[C@@H]1CC[C@H]2[C@@H](C)C(=O)O[C@@H]3O[C@@]4(C)CC[C@@H]1[C@]32OO4
inhibition [3]: Active

C[C@H]1c2cccc(O)c2C(=O)C2=C(O)[C@]3(O)C(=O)C(C(N)=O)=C(O)[C@@H](N(C)C)[C@@H]3[C@@H](O)[C@@H]21
Activity (N2a [4]): Active

O=C(CCCN1CCC(O)(c2ccc(Cl)cc2)CC1)c1ccc(F)cc1
Activity (N2a [1]): Active | Activity (N2a [2]): Active

OCCN1CCN(CCCN2c3ccccc3Sc3ccc(C(F)(F)F)cc32)CC1
inhibition [7]: Active

CN1CC[C@]2(c3cccc(O)c3)Cc3nc4ccccc4cc3C[C@H]2C1
inhibition [5]: Active

C[C@]12CC[C@@H]3c4ccc(O)cc4C[C@@H](CCCCCCCCC[S+]([O-])CCCC(F)(F)C(F)(F)F)[C@H]3[C@@H]1CC[C@@H]2O (stereo not given in full) [FULVESTRANT]
inhibition [10]: Active | Activity (Fibroblast): inactive | inhibition [5]: Active | Activity [11]: Toxic

CN(C)CCC=C1c2ccccc2COc2ccccc21
inhibition [5]: Active

CCc1c(C)[nH]c2c1C(=O)C(CN1CCOCC1)CC2 (stereo not given)
inhibition [5]: Active

OCCOCCN1CCN(C(c2ccccc2)c2ccc(Cl)cc2)CC1 (stereo not given)
inhibition [7]: Active

Clc1ccc(COC(Cn2ccnc2)c2ccc(Cl)cc2Cl)c(Cl)c1 (stereo not given) [MICONAZOLE]
inhibition (INH) [6]: Active

CCCC1O[C@@H]2C[C@H]3[C@@H]4CCC5=CC(=O)C=C[C@]5(C)[C@H]4[C@@H](O)C[C@]3(C)[C@]2(C(=O)CO)O1 (stereo not given in full)
Activity (N2a [4]): Active
